Measured values as given in ChEMBL document CHEMBL5303300, “EUbOPEN Chemogenomics Library - Multiplex” (2023).
Values joined by “and” are separate entries in the source; they are usually repeats but may differ in a detail not shown here. Equal values may be shown once.

Test system: U2OS
Assay: Multiplex assay against U2OS
Format: toxicity, cell-based
Settings: human, number of replicates 2
Method in brief: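 Live cells carried four stains from seeding: Hoechst33342, BioTracker Green Microtubule Cytoskeleton Dye, MitoTracker Red and Annexin V Alexa Fluor 680. They were imaged on a CQ1 microscope at 37°C and 5% CO2 after compound addition. Using CellPathfinder machine-learning gating, cells were split into Hoechst high-intensity objects or normal cells, normal cells into healthy, pyknosed or fragmented nuclei, and pyknosed cells into mitotic or apoptotic; tubulin, mitochondrial-mass and membrane-permeability phenotypes are per cents of healthy-nucleus cells.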

[1] = 12 h, 1 µM, compound concentration 1 uM
[2] = 12 h, 10 µM, compound concentration 10 uM
[3] = 24 h, 1 µM, compound concentration 1 uM
[4] = 24 h, 10 µM, compound concentration 10 uM
[5] = 48 h, 1 µM, compound concentration 1 uM
[6] = 48 h, 10 µM, compound concentration 10 uM

COCCN1CCN(CCn2ccc(Nc3ncc4c(n3)-c3c(nn(C)c3-c3ccccc3)C[C@H]4C)n2)CC1
Population Apoptotic (%) [1]: 40% and 50%
Population Healthy Nuclei (%) [1]: 84% and 72%
Population Hoechst High Intensity Objects (%) [1]: 0%
Population Membrane Permeable-Phenotype (%) [1]: 1% and 5%
Population Mitochondria Different-Phenotype (%) [1]: 0%
Population Mitotic Cells (%) [1]: 59% and 50%
Population Normal (%) [1]: 100%
Population Pyknosed Nuclei (%) [1]: 11% and 7%
Population Tubulin-Different-Phenotype (%) [1]: 82% and 40%
Population Apoptotic (%) [2]: 46% and 63%
Population Fragmented Nuclei (%) [2]: 8% and 4%
Population Healthy Nuclei (%) [2]: 61% and 79%
Population Hoechst High Intensity Objects (%) [2]: 0%
Population Membrane Permeable-Phenotype (%) [2]: 6% and 7%
Population Mitochondria Different-Phenotype (%) [2]: 6% and 8%
Population Mitotic Cells (%) [2]: 53% and 36%
Population Normal (%) [2]: 100% and 99%
Population Pyknosed Nuclei (%) [2]: 30% and 16%
Population Tubulin-Different-Phenotype (%) [2]: 20% and 35%
Population Apoptotic (%) [3]: 58% and 83%
Population Fragmented Nuclei (%) [3]: 2% and 10%
Population Healthy Nuclei (%) [3]: 86% and 81%
Population Hoechst High Intensity Objects (%) [3]: 0%
Population Membrane Permeable-Phenotype (%) [3]: 0% and 7%
Population Mitochondria Different-Phenotype (%) [3]: 0% and 1%
Population Mitotic Cells (%) [3]: 41% and 16%
Population Normal (%) [3]: 100%
Population Pyknosed Nuclei (%) [3]: 11% and 8%
Population Tubulin-Different-Phenotype (%) [3]: 83% and 47%
Population Apoptotic (%) [4]: 86% and 70%
Population Fragmented Nuclei (%) [4]: 12% and 4%
Population Healthy Nuclei (%) [4]: 63% and 78%
Population Hoechst High Intensity Objects (%) [4]: 0%
Population Membrane Permeable-Phenotype (%) [4]: 5% and 4%
Population Mitochondria Different-Phenotype (%) [4]: 5% and 12%
Population Mitotic Cells (%) [4]: 13% and 29%
Population Normal (%) [4]: 100%
Population Pyknosed Nuclei (%) [4]: 23% and 16%
Population Tubulin-Different-Phenotype (%) [4]: 40% and 37%
Population Apoptotic (%) [5]: 58% and 45%
Population Fragmented Nuclei (%) [5]: 10% and 1%
Population Healthy Nuclei (%) [5]: 68% and 89%
Population Hoechst High Intensity Objects (%) [5]: 0%
Population Membrane Permeable-Phenotype (%) [5]: 9% and 1%
Population Mitochondria Different-Phenotype (%) [5]: 0%
Population Mitotic Cells (%) [5]: 41% and 54%
Population Normal (%) [5]: 100%
Population Pyknosed Nuclei (%) [5]: 21% and 8%
Population Tubulin-Different-Phenotype (%) [5]: 54% and 80%
Population Apoptotic (%) [6]: 88% and 91%
Population Fragmented Nuclei (%) [6]: 12% and 6%
Population Healthy Nuclei (%) [6]: 70% and 78%
Population Hoechst High Intensity Objects (%) [6]: 0%
Population Membrane Permeable-Phenotype (%) [6]: 10%
Population Mitochondria Different-Phenotype (%) [6]: 2% and 9%
Population Mitotic Cells (%) [6]: 11% and 8%
Population Normal (%) [6]: 100% and 99%
Population Pyknosed Nuclei (%) [6]: 16% and 14%
Population Tubulin-Different-Phenotype (%) [6]: 38% and 34%

CCn1ccc(Nc2ncc3c(n2)-c2c(nn(C)c2-c2ccc(-c4cnn(C)c4)cc2Cl)CC3)n1
Population Apoptotic (%) [1]: 62% and 57%
Population Fragmented Nuclei (%) [1]: 5% and 15%
Population Healthy Nuclei (%) [1]: 83% and 63%
Population Hoechst High Intensity Objects (%) [1]: 0%
Population Mitochondria Different-Phenotype (%) [1]: 1% and 9%
Population Mitotic Cells (%) [1]: 37% and 42%
Population Normal (%) [1]: 100%
Population Pyknosed Nuclei (%) [1]: 11% and 21%
Population Tubulin-Different-Phenotype (%) [1]: 78% and 47%
Population Apoptotic (%) [2]: 62% and 66%
Population Fragmented Nuclei (%) [2]: 3% and 4%
Population Healthy Nuclei (%) [2]: 71% and 83%
Population Hoechst High Intensity Objects (%) [2]: 0%
Population Membrane Permeable-Phenotype (%) [2]: 13% and 4%
Population Mitochondria Different-Phenotype (%) [2]: 8% and 4%
Population Mitotic Cells (%) [2]: 37% and 33%
Population Normal (%) [2]: 100%
Population Pyknosed Nuclei (%) [2]: 25% and 11%
Population Tubulin-Different-Phenotype (%) [2]: 39% and 29%
Population Apoptotic (%) [3]: 70% and 62%
Population Healthy Nuclei (%) [3]: 85% and 64%
Population Hoechst High Intensity Objects (%) [3]: 0%
Population Mitochondria Different-Phenotype (%) [3]: 1% and 6%
Population Mitotic Cells (%) [3]: 29% and 37%
Population Normal (%) [3]: 99% and 100%
Population Pyknosed Nuclei (%) [3]: 9% and 17%
Population Tubulin-Different-Phenotype (%) [3]: 76% and 37%
Population Apoptotic (%) [4]: 83% and 63%
Population Fragmented Nuclei (%) [4]: 8% and 5%
Population Healthy Nuclei (%) [4]: 75% and 82%
Population Hoechst High Intensity Objects (%) [4]: 0%
Population Membrane Permeable-Phenotype (%) [4]: 7% and 2%
Population Mitochondria Different-Phenotype (%) [4]: 18% and 6%
Population Mitotic Cells (%) [4]: 16% and 36%
Population Normal (%) [4]: 100%
Population Pyknosed Nuclei (%) [4]: 16% and 11%
Population Tubulin-Different-Phenotype (%) [4]: 44% and 29%
Population Apoptotic (%) [5]: 63% and 100%
Population Healthy Nuclei (%) [5]: 89% and 77%
Population Hoechst High Intensity Objects (%) [5]: 0%
Population Membrane Permeable-Phenotype (%) [5]: 1% and 8%
Population Mitochondria Different-Phenotype (%) [5]: 0% and 4%
Population Normal (%) [5]: 100%
Population Pyknosed Nuclei (%) [5]: 7% and 9%
Population Tubulin-Different-Phenotype (%) [5]: 81% and 40%
Population Apoptotic (%) [6]: 68% and 75%
Population Fragmented Nuclei (%) [6]: 8% and 3%
Population Healthy Nuclei (%) [6]: 55% and 80%
Population Hoechst High Intensity Objects (%) [6]: 0%
Population Membrane Permeable-Phenotype (%) [6]: 4% and 3%
Population Mitochondria Different-Phenotype (%) [6]: 12% and 4%
Population Mitotic Cells (%) [6]: 31% and 25%
Population Normal (%) [6]: 100% and 99%
Population Pyknosed Nuclei (%) [6]: 35% and 16%
Population Tubulin-Different-Phenotype (%) [6]: 44% and 35%

CN1CCN(c2ccc(-n3cc(-c4ccncc4OCC4CCNCC4)cn3)cc2)CC1
Population Apoptotic (%) [1]: 100% and 71%
Population Healthy Nuclei (%) [1]: 63% and 82%
Population Hoechst High Intensity Objects (%) [1]: 0%
Population Membrane Permeable-Phenotype (%) [1]: 6% and 1%
Population Mitochondria Different-Phenotype (%) [1]: 3% and 2%
Population Normal (%) [1]: 100%
Population Pyknosed Nuclei (%) [1]: 2% and 10%
Population Tubulin-Different-Phenotype (%) [1]: 75% and 77%
Population Apoptotic (%) [2]: 80%
Population Healthy Nuclei (%) [2]: 48% and 67%
Population Hoechst High Intensity Objects (%) [2]: 1% and 0%
Population Membrane Permeable-Phenotype (%) [2]: 0% and 5%
Population Mitochondria Different-Phenotype (%) [2]: 7% and 16%
Population Mitotic Cells (%) [2]: 20% and 19%
Population Normal (%) [2]: 98% and 99%
Population Pyknosed Nuclei (%) [2]: 17% and 22%
Population Tubulin-Different-Phenotype (%) [2]: 21% and 36%
Population Apoptotic (%) [3]: 100% and 78%
Population Healthy Nuclei (%) [3]: 69% and 84%
Population Hoechst High Intensity Objects (%) [3]: 0%
Population Membrane Permeable-Phenotype (%) [3]: 4% and 1%
Population Mitochondria Different-Phenotype (%) [3]: 2% and 1%
Population Mitotic Cells (%) [3]: 0% and 21%
Population Normal (%) [3]: 100%
Population Pyknosed Nuclei (%) [3]: 3% and 11%
Population Tubulin-Different-Phenotype (%) [3]: 72% and 85%
Population Apoptotic (%) [4]: 76% and 88%
Population Fragmented Nuclei (%) [4]: 34% and 12%
Population Healthy Nuclei (%) [4]: 25% and 32%
Population Hoechst High Intensity Objects (%) [4]: 1% and 0%
Population Membrane Permeable-Phenotype (%) [4]: 6% and 8%
Population Mitochondria Different-Phenotype (%) [4]: 18% and 26%
Population Mitotic Cells (%) [4]: 24% and 11%
Population Normal (%) [4]: 98% and 100%
Population Pyknosed Nuclei (%) [4]: 39% and 55%
Population Tubulin-Different-Phenotype (%) [4]: 31% and 48%
Population Apoptotic (%) [5]: 54% and 86%
Population Healthy Nuclei (%) [5]: 51% and 86%
Population Hoechst High Intensity Objects (%) [5]: 0%
Population Membrane Permeable-Phenotype (%) [5]: 5% and 0%
Population Mitochondria Different-Phenotype (%) [5]: 1%
Population Normal (%) [5]: 100%
Population Pyknosed Nuclei (%) [5]: 10% and 9%
Population Tubulin-Different-Phenotype (%) [5]: 78% and 88%
Population Apoptotic (%) [6]: 90%
Population Healthy Nuclei (%) [6]: 13% and 21%
Population Hoechst High Intensity Objects (%) [6]: 0% and 1%
Population Membrane Permeable-Phenotype (%) [6]: 55% and 60%
Population Mitochondria Different-Phenotype (%) [6]: 55% and 60%
Population Mitotic Cells (%) [6]: 9%
Population Normal (%) [6]: 100% and 98%
Population Pyknosed Nuclei (%) [6]: 44% and 69%
Population Tubulin-Different-Phenotype (%) [6]: 88% and 65%
Total Cell Count [6]: 69 and 181
